Measurements published in ChEMBL document CHEMBL1159346, “Antineoplastic agents. 488. Isolation and structure of yukonin from a yukon territory fungus” (2003).
Values after ≈ are worked out from the molar mass of the structure shown.

Experiments:
Format in all cases: functional
[1] = system: Cryptococcus neoformans; test: Antimicrobial activity against Cryptococcus neoformans by broth microdilution method
Outline: (§1)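 Yeast strains: Candida albicans ATCC 90028 and Cryptococcus neoformans ATCC 90112. Tested by broth microdilution following the NCCLS reference broth dilution method for yeasts. The MIC was read as the lowest compound concentration giving no visible growth (optically clear wells).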

[2] = system: Candida albicans; test: Antimicrobial activity against Candida albicans by broth microdilution method; outline: as §1
[3] = system: P388; test: Cytotoxicity against mouse P388 cells
[4] = system: BXPC-3; test: Cytotoxicity against human BxPC3 cells
[5] = system: MCF7; test: Cytotoxicity against human MCF7 cells
[6] = system: SF-268; test: Cytotoxicity against human SF268 cells
[7] = system: NCI-H460; test: Cytotoxicity against human NCI-H460 cells
[8] = system: KM-20L2; test: Cytotoxicity against human KM20L2 cells
[9] = system: DU-145; test: Cytotoxicity against human DU145 cells

Row | MIC [1] | MIC [2] | Structure (SMILES) | GI50 [3] | GI50 [4] | GI50 [5] | GI50 [6] | GI50 [7] | GI50 [8] | GI50 [9]
1 | 16 µg/mL (≈ 58.3 µM) | 64 µg/mL (≈ 233 µM) | C[C@@]12CCC[C@]3(C)C4=CC(=O)OCC4=C[C@@H](OC1=O)[C@@H]23 | 0.31 µg/mL (≈ 1.13 µM) | 1.8 µg/mL (≈ 6.56 µM) | 0.69 µg/mL (≈ 2.52 µM) | 0.57 µg/mL (≈ 2.08 µM) | 0.48 µg/mL (≈ 1.75 µM) | 0.45 µg/mL (≈ 1.64 µM) | 0.34 µg/mL (≈ 1.24 µM)
2 | 2 µg/mL (≈ 6.57 µM) | 8 µg/mL (≈ 26.3 µM) | CO[C@H]1OC(=O)C=C2C1=C[C@H]1OC(=O)[C@@]3(C)CCC[C@@]2(C)[C@@H]13 | 4.1 µg/mL (≈ 13.5 µM) | 0.36 µg/mL (≈ 1.18 µM) | 0.33 µg/mL (≈ 1.08 µM) | 0.24 µg/mL (≈ 0.789 µM) | 0.24 µg/mL (≈ 0.789 µM) | 0.21 µg/mL (≈ 0.69 µM) | 0.14 µg/mL (≈ 0.46 µM)
3 | 64 µg/mL (≈ 220 µM) | > 64 µg/mL | C[C@@]12CCC[C@]3(C)C4=CC(=O)O[C@@H](O)C4=C[C@@H](OC1=O)[C@@H]23 [YUKONIN] | > 10 µg/mL | 5.6 µg/mL (≈ 19.3 µM) | 4 µg/mL (≈ 13.8 µM) | 2.9 µg/mL (≈ 9.99 µM) | 4.1 µg/mL (≈ 14.1 µM) | 3.6 µg/mL (≈ 12.4 µM) | 2.9 µg/mL (≈ 9.99 µM)
